# Test: Inhibition constant against Adenosine A2a receptor
# How it was run: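 Membranes from HEK cells expressing human A2A receptor, incubated with 1 nM [3H]SCH-58261 and 10 test concentrations. Buffer: phosphate-buffered saline with 10 mM MgCl2, 0.04% methyl cellulose, adenosine deaminase and 4% DMSO. Incubation 60 min at 23 °C, then filtration and washes with cold water. Nonspecific binding defined with CGS-15943. Duplicates, each compound tested twice. IC50 from one-site fit, Ki by Cheng–Prusoff.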
row,SMILES,Ki [nM]
1,Cc1ccc2c(c1)-c1nc(N)nc(-c3ccc(CO)o3)c1C2,2.6
2,CCc1ccc2c(c1)-c1nc(N)nc(-c3ccc(Br)o3)c1C2,2.6
3,COc1ccc2c(c1)-c1nc(N)nc(-c3ccc(Br)o3)c1C2,1.6
4,CC(C)(C)c1ccc2c(c1)-c1nc(N)nc(-c3ccc(Br)o3)c1C2,8.1
5,Nc1nc(-c2ccccc2)c2oc3ccccc3c2n1,9
6,Nc1nc(-c2ccccc2)c2c(n1)-c1ccccc1CC2,172
7,Nc1nc(-c2ccc(Br)o2)c2c(n1)-c1cc(Cl)ccc1C2,1
8,Cc1ccc2c(c1)-c1nc(N)nc(-c3ccccc3)c1C2,11
9,CC(C)c1ccc2c(c1)-c1nc(N)nc(-c3ccc(Br)o3)c1C2,0.8
10,Cc1ccc2c(c1)-c1nc(N)nc(-c3ccco3)c1C2,6.7
11,Cc1ccc2c(c1)-c1nc(N)nc(-c3ccc(C)o3)c1C2,7.1
12,Cc1ccc2c(c1)-c1nc(N)nc(-c3ccc(Br)o3)c1C2,4.2

# The remaining lines, values ahead:
row,Ki [nM],SMILES
1,4.2,Cc1ccc2c(c1)-c1nc(N)nc(C3CCC(Br)O3)c1C2 (stereo not given)
2,56.9,Cc1ccc2c(c1)-c1nc(N)nc(-c3ccncc3)c1C2
3,40.5,Nc1nc(-c2ccccc2)c2[nH]c3ccccc3c2n1
4,3.9,Nc1nc(-c2ccc(Br)o2)c2c(n1)-c1cc(N3CCCC3)ccc1C2
5,168,Nc1nc(-c2ccccc2)c2c(n1)-c1ccccc1C2O (stereo not given)
6,10.9,Nc1nc(-c2ccc(Br)o2)c2c(n1)-c1cc(-c3ccccc3)ccc1C2
7,154,Cc1ccc2c(c1)-c1nc(N)nc(-c3ccccn3)c1C2
8,1.7,Nc1nc(-c2ccccc2)c2c(n1)-c1ccccc1C2=O

# From ChEMBL document CHEMBL1141997, “The discovery and synthesis of novel adenosine receptor (A(2A)) antagonists” (Bioorg Med Chem Lett, 2005)
